What was measured:
[1] = biological target: T1, MAP kinase-interacting serine/threonine-protein kinase 1 (Homo sapiens, UniProt Q9BUB5); conditions: Sf21, dose 500.0 nM, time 50.0 min
Target sequence in this assay (Q9BUB5 whole entry, looked up): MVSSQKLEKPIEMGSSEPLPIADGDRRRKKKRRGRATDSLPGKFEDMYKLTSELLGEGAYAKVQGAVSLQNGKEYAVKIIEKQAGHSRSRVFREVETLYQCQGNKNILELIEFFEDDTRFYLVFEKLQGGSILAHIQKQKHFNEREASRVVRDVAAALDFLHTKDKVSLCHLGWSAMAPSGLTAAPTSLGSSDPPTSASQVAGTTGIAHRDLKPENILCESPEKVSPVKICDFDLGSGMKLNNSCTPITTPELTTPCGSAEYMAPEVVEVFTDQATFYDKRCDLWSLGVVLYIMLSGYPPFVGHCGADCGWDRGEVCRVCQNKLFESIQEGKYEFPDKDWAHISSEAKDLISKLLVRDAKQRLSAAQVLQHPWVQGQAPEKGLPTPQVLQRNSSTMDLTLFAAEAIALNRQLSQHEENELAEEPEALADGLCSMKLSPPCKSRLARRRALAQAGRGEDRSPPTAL

[2] = biological target: T2, MAP kinase-interacting serine/threonine-protein kinase 2 (Homo sapiens, UniProt Q9HBH9); conditions: Sf21, dose 500.0 nM, time 50.0 min
Target sequence in this assay (Q9HBH9 whole entry, looked up, the tested form may be a part): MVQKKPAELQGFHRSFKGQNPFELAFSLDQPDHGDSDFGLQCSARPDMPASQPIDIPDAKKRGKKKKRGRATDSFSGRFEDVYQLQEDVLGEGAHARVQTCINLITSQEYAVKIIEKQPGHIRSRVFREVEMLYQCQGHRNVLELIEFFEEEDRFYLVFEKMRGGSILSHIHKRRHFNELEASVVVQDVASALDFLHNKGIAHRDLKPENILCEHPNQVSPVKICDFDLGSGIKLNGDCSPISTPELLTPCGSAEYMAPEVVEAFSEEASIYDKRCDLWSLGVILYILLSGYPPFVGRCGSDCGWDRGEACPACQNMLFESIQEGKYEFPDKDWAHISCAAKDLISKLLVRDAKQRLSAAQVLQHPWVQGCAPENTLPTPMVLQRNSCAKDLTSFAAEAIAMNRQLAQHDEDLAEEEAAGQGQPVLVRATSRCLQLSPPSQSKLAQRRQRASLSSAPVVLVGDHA

[3] = biological target: T1, MAP kinase-interacting serine/threonine-protein kinase 1; test: Inhibition of N-terminal GST-fused human full length recombinant MNK1 (1 to 424 residues) expressed in baculovirus-infected Sf21 cells using TATKSGSTTKNR as substrate preincubated with enzyme and substrate for 10 mins followed by ATP addition and measured after 40 mins by ADP-glo luminescence assay
Target sequence in this assay (Q9BUB5 whole entry): as the sequence (Q9BUB5 whole entry, looked up) above

DOHH-2 = test: Antiproliferative activity against human DOHH-2 cells assessed as reduction in cell viability incubated for 72 hrs by MTT assay; format: functional, cell-based; conditions: DOHH-2, 72 h
Summary of the method: (§1)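 Lymphoma cells seeded and grown 12 h, then exposed to serial compound concentrations in medium with 1‰ DMSO, each in triplicate, for 72 h. DMSO-only control. Viability read by MTT and normalized to DMSO control. IC50 derived by Logit method, mean ± SD of three independent determinations.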

[4] = biological target: T2, MAP kinase-interacting serine/threonine-protein kinase 2; test: Inhibition of N-terminal GST-fused human full length recombinant MNK2 (1 to 465 residues) expressed in baculovirus-infected Sf21 cells using TATKSGSTTKNR as substrate preincubated with enzyme and substrate for 10 mins followed by ATP addition and measured after 40 mins by ADP-glo luminescence assay
Target sequence in this assay (Q9HBH9 whole entry, the tested form may be a part): as the sequence (Q9HBH9 whole entry, looked up, the tested form may be a part) above

TMD8 [5] = test: Antiproliferative activity against human TMD8 cells assessed as reduction in cell viability incubated for 72 hrs by MTT assay; format: functional, cell-based; conditions: TMD8, 72 h
Summary of the method: as §1

TMD8 [6] = test: Induction of apoptosis in human TMD8 cells assessed as necrotic cells at 1 uM incubated for 24 hrs by AnnexinV-FITC/PE staining based flow cytometry (reference value: 0%); format: functional
Summary of the method: (§2)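 TMD-8 cells seeded at 1 × 10^5 per 2 mL well and treated 24 h at 0.25, 0.5 or 1 μM, with DMSO control. Cells washed twice in cold PBS and resuspended in binding buffer. Stained with annexin V-FITC for 15 min, then PI for 5 min, both at 37 °C in the dark. Analysed by flow cytometry.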

TMD8 [7] = test: Induction of apoptosis in human TMD8 cells assessed as necrotic cells at 0.25 uM incubated for 24 hrs by AnnexinV-FITC/PE staining based flow cytometry (reference value: 0%); format: functional
Summary of the method: as §2

TMD8 [8] = test: Induction of apoptosis in human TMD8 cells assessed as early apoptotic cells at 1 uM incubated for 24 hrs by AnnexinV-FITC/PE staining based flow cytometry (reference value: 4.35%); format: functional
Summary of the method: as §2

[9] = biological target: Macrophage colony-stimulating factor 1 receptor (Homo sapiens) (UniProt P07333); test: Inhibition of CSF1R (unknown origin) at 500 nM
TMD8 [10] = test: Induction of apoptosis in human TMD8 cells assessed as late apoptotic cells at 0.5 uM incubated for 24 hrs by AnnexinV-FITC/PE staining based flow cytometry (reference value: 1.44%); format: functional
Summary of the method: as §2

[11] = biological target: AMP-activated protein kinase, AMPK (Homo sapiens) (UniProt P54646+O43741+P54619+Q9UGJ0+Q9Y478+Q13131+Q9UGI9); test: Inhibition of AMPK (unknown origin) at 500 nM; format: protein-complex assay
[12] = biological target: T3, Interleukin-1 receptor-associated kinase 4 (Homo sapiens) (UniProt Q9NWZ3); test: Inhibition of IRAK4 (unknown origin) at 500 nM
T3 sequence (whole entry): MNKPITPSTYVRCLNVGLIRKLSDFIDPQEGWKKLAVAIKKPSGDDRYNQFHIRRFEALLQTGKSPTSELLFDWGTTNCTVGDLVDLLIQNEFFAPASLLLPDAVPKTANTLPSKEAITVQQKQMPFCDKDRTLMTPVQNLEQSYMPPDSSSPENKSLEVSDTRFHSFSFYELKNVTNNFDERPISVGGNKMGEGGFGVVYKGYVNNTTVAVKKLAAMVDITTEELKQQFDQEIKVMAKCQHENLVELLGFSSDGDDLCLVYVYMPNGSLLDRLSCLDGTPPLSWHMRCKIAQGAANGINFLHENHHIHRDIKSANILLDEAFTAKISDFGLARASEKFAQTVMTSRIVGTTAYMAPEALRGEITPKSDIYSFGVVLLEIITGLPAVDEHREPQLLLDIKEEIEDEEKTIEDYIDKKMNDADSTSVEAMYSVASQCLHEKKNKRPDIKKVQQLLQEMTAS

TMD8 [13] = test: Induction of apoptosis in human TMD8 cells assessed as late apoptotic cells at 0.25 uM incubated for 24 hrs by AnnexinV-FITC/PE staining based flow cytometry (reference value: 1.44%); format: functional
Summary of the method: as §2

TMD8 [14] = test: Induction of apoptosis in human TMD8 cells assessed as viable cells at 1 uM incubated for 24 hrs by AnnexinV-FITC/PE staining based flow cytometry (reference value: 94.2%); format: functional; conditions: read-out: Activity
Summary of the method: as §2

TMD8 [15] = test: Induction of apoptosis in human TMD8 cells assessed as early apoptotic cells at 0.5 uM incubated for 24 hrs by AnnexinV-FITC/PE staining based flow cytometry (reference value: 4.35%); format: functional
Summary of the method: as §2

TMD8 [16] = test: Induction of apoptosis in human TMD8 cells assessed as viable cells at 0.5 uM incubated for 24 hrs by AnnexinV-FITC/PE staining based flow cytometry (reference value: 94.2%); format: functional; conditions: read-out: Activity
Summary of the method: as §2

TMD8 [17] = test: Induction of apoptosis in human TMD8 cells assessed as viable cells at 0.25 uM incubated for 24 hrs by AnnexinV-FITC/PE staining based flow cytometry (reference value: 94.2%); format: functional; conditions: read-out: Activity
Summary of the method: as §2

TMD8 [18] = test: Induction of apoptosis in human TMD8 cells assessed as late apoptotic cells at 1 uM incubated for 24 hrs by AnnexinV-FITC/PE staining based flow cytometry (reference value: 1.44%); format: functional
Summary of the method: as §2

[19] = biological target: Cyclin-dependent kinase 1 (Homo sapiens) (UniProt P06493); test: Inhibition of CDK1 (unknown origin) at 500 nM
[20] = biological target: Tyrosine-protein kinase BTK (Homo sapiens) (UniProt Q06187); test: Inhibition of BTK (unknown origin) at 500 nM
TMD8 [21] = test: Induction of apoptosis in human TMD8 cells assessed as early apoptotic cells at 0.25 uM incubated for 24 hrs by AnnexinV-FITC/PE staining based flow cytometry (reference value: 4.35%); format: functional
Summary of the method: as §2

[22] = biological target: Tyrosine-protein kinase JAK1 (Homo sapiens) (UniProt P23458); test: Inhibition of JAK1 (unknown origin) at 500 nM
TMD8 [23] = test: Induction of apoptosis in human TMD8 cells assessed as necrotic cells at 0.5 uM incubated for 24 hrs by AnnexinV-FITC/PE staining based flow cytometry (reference value: 0%); format: functional
Summary of the method: as §2

Sequence of Macrophage colony-stimulating factor 1 receptor (Homo sapiens) (P07333 whole entry): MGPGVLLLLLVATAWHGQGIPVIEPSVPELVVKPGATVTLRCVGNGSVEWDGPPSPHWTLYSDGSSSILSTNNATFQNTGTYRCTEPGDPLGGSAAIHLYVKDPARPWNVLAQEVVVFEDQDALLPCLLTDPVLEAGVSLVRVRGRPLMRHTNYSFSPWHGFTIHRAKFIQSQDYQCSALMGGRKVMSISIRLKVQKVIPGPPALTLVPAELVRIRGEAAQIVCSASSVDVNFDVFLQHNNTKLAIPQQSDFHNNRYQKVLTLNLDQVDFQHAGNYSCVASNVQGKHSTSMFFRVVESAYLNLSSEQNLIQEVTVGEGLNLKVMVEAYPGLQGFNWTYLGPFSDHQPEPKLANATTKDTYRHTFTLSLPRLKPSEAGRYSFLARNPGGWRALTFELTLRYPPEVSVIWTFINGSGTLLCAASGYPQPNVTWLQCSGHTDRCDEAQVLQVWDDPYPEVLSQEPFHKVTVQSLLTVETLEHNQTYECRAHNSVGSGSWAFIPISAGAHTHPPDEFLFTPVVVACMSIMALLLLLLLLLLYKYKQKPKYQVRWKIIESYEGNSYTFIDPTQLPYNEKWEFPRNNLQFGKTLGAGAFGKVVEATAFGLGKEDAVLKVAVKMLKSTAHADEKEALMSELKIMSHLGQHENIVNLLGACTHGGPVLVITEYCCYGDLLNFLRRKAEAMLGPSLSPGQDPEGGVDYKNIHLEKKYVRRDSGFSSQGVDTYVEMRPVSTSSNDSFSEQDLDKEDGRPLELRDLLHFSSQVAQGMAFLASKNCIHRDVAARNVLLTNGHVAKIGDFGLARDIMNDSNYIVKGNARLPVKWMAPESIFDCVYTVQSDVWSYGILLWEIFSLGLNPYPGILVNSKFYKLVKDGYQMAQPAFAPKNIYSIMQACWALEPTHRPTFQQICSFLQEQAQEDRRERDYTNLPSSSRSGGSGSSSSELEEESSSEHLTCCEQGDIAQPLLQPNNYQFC
Sequence of Tyrosine-protein kinase BTK (Homo sapiens) (Q06187 whole entry): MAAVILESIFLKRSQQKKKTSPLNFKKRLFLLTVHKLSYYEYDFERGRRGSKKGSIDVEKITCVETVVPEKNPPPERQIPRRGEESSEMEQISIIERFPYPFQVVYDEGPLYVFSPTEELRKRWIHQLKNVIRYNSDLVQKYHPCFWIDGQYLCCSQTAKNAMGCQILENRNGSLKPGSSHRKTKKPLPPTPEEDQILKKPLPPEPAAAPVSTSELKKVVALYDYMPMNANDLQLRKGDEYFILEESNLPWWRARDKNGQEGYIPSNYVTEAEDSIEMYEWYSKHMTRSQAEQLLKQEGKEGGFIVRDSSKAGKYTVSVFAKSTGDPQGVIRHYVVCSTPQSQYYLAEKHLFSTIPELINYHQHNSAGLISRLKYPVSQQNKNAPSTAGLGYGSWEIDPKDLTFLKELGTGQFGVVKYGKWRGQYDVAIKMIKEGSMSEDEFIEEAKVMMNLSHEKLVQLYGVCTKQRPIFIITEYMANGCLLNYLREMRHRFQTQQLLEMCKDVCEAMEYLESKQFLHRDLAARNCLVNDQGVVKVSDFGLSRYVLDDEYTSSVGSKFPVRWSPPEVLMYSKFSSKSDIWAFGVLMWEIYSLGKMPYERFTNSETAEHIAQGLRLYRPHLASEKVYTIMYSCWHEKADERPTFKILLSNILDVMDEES
Sequence of Cyclin-dependent kinase 1 (Homo sapiens) (P06493 whole entry, looked up): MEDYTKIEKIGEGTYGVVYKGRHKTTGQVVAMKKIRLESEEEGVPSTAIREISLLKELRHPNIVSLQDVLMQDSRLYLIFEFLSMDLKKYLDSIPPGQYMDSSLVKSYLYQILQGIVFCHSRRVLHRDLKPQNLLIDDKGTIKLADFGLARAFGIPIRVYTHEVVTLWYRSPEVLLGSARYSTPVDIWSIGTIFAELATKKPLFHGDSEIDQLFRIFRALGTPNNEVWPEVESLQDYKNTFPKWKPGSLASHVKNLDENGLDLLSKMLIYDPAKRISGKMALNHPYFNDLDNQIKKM
Sequence of Tyrosine-protein kinase JAK1 (Homo sapiens) (P23458 whole entry): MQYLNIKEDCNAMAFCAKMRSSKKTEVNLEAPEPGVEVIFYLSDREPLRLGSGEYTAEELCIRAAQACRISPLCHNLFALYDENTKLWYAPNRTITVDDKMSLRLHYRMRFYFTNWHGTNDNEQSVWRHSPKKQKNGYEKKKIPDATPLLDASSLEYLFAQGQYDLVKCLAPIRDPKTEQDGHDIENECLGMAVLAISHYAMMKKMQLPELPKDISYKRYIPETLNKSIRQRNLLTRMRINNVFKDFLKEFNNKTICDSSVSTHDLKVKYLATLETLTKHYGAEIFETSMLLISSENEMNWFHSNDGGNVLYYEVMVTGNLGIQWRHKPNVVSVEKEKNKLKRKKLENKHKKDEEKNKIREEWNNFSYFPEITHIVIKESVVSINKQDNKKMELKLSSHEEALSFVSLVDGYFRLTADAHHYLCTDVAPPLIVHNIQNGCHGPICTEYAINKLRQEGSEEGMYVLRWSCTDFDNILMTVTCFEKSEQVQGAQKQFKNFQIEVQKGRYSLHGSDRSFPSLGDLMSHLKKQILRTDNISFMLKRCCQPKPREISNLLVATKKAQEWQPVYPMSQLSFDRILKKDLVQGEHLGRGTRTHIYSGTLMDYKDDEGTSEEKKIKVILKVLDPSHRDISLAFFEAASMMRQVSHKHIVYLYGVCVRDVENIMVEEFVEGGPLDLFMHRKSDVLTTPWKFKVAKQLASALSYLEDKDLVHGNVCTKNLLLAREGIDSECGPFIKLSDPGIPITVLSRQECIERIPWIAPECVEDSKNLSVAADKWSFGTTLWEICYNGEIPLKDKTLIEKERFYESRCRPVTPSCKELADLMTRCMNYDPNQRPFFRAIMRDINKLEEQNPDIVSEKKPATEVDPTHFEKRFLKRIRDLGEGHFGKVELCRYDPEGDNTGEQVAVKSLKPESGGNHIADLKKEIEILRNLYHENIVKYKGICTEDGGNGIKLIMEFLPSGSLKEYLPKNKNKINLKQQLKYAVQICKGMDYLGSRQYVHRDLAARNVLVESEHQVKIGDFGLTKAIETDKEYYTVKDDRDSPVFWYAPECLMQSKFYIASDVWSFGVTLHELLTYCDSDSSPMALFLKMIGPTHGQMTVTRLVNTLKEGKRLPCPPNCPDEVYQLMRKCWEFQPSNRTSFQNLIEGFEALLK

| inhibition [1] [%] | inhibition [2] [%] | IC50 [3] [nM] | IC50 [4] [nM] | Compound | IC50 (DOHH-2) [nM] | IC50 (TMD8 [5]) [nM] | also measured |
| --- | --- | --- | --- | --- | --- | --- | --- |
| 71 | 21 | 154 | 636 | O=C(c1ccc(-c2ccc3ncc(-c4cnc5ccccc5c4)n3c2)cc1)N1CCOCC1 |  |  |  |
| 40.6 | 18.7 |  |  | O=C(c1ccc(-c2ccc3ncc(-c4cnc5ccccc5c4)n3c2)cc1)N1CCC(N2CCOCC2)CC1 |  |  |  |
| 49.8 | 34.9 |  |  | O=C(c1ccc(-c2ccc3ncc(-c4ccc5ncccc5c4)n3c2)cc1)N1CCC(N2CCOCC2)CC1 |  |  |  |
| 93.7 | 106 | 7 | 25.7 | O=C(c1ccc(-c2ccc3ncc(-c4ccc5cnccc5c4)n3c2)cc1)N1CCOCC1 |  |  |  |
| 98.7 | 77.7 | 9.4 | 2.9 | O=C(c1ccc(-c2ccc3ncc(-c4ccc5cnccc5c4)n3c2)cc1)N1CCNCC1 | 8680 | 6640 |  |
| 74.7 | 64 | 371 | 216 | O=C(c1ccc(-c2ccc3ncc(-c4ccc5ncccc5c4)n3c2)cc1)N1CCOCC1 |  |  |  |
| 62.8 | 2.41 |  |  | O=C(c1ccc(-c2ccc3ncc(-c4ccc5ncccc5c4)n3c2)cc1)N1CCC(N2CCCCC2)CC1 |  |  |  |
| 73.5 | 49.9 |  |  | O=C(c1ccc(-c2ccc3ncc(-c4ccc5ncccc5c4)n3c2)cc1)N1CCNCC1 |  |  |  |
| 70.7 | 68.1 | 67.6 | 51.2 | O=C(c1ccc(-c2ccc3ncc(-c4cnc5ccccc5c4)n3c2)cc1)N1CCNCC1 |  |  |  |

More lines, now with the values behind:

| Compound | inhibition [1] [%] | inhibition [2] [%] | IC50 [3] [nM] | IC50 [4] [nM] | IC50 (DOHH-2) [nM] | IC50 (TMD8 [5]) [nM] | also measured |
| --- | --- | --- | --- | --- | --- | --- | --- |
| O=C(c1ccc(-c2ccc3ncc(-c4cnc5ccccc5c4)n3c2)cc1)N1CCC(N2CCCCC2)CC1 | 71 | 48.8 |  |  |  |  |  |
| NC1CCN(C(=O)c2ccc(-c3cn4c(-c5ccc6cnccc6c5)cnc4cn3)cc2)CC1 |  |  | 32.1 | 18.5 | 12000 | 7570 |  |
| O=C(c1ccc(-c2ccc3ncc(-c4ccc5cnccc5c4)n3c2)cc1)N1CCC(N2CCOCC2)CC1 | 87.8 | 77.7 | 4 | 3.2 | 7550 | 4260 |  |
| N[C@H]1CCCN(C(=O)c2ccc(-c3ccc4ncc(-c5ccc6cnccc6c5)n4n3)cc2)C1 | 103 | 97.3 | 2.3 | 3.4 | 409 | 390 | Activity (TMD8 [6]): 0%; Activity (TMD8 [7]): 0%; Activity (TMD8 [8]): 9.3%; inhibition [9]: 11.6%; Activity (TMD8 [10]): 45.9%; inhibition [11]: 10.2%; inhibition [12]: 22.3%; Activity (TMD8 [13]): 19.8%; viability at 1 µM (TMD8 [14]): 12.5%; Activity (TMD8 [15]): 9.42%; viability at 0.5 µM (TMD8 [16]): 44.6%; viability at 0.25 µM (TMD8 [17]): 50.2%; Activity (TMD8 [18]): 78.2%; inhibition [19]: 5.01%; inhibition [20]: 4.1%; Activity (TMD8 [21]): 30%; inhibition [22]: 6.5%; Activity (TMD8 [23]): 0.037% |
| NC1CCN(C(=O)c2ccc(-c3ccc4ncc(-c5ccc6cnccc6c5)n4c3)cc2)CC1 |  |  | 5.2 | 16.8 | 8300 | 2060 |  |
| N[C@H]1CCCN(C(=O)c2ccc(-c3ccc4ncc(-c5ccc6cnccc6c5)n4c3)cc2)C1 |  |  | 2.5 | 2.5 | 6730 | 3460 |  |
| NC1CCN(C(=O)c2ccc(-c3ccc4ncc(-c5ccc6cnccc6c5)n4n3)cc2)CC1 |  |  | 14.5 | 15.7 | 541 | 2080 |  |
| N[C@@H]1CCCN(C(=O)c2ccc(-c3cn4c(-c5ccc6cnccc6c5)cnc4cn3)cc2)C1 |  |  | 42 | 26.7 | 3250 | 3100 |  |
| N[C@@H]1CCCN(C(=O)c2ccc(-c3ccc4ncc(-c5ccc6cnccc6c5)n4n3)cc2)C1 |  |  | 9.4 | 6.6 | 400 | 2420 |  |
| N[C@@H]1CCCN(C(=O)c2ccc(-c3ccc4ncc(-c5ccc6cnccc6c5)n4c3)cc2)C1 |  |  | 7.7 | 8.9 | 6280 | 2300 |  |
| O=C(c1ccc(-c2ccc3ncc(-c4ccc5cnccc5c4)n3c2)cc1)N1CCC(N2CCCCC2)CC1 | 92.9 | 74.7 | 2.4 | 1.5 | 3820 | 4010 |  |
| N[C@H]1CCCN(C(=O)c2ccc(-c3cn4c(-c5ccc6cnccc6c5)cnc4cn3)cc2)C1 |  |  | 27.3 | 19.4 | 5190 | 2560 |  |
| N#Cc1ccc(-c2cnc3ccc(-c4ccc(C(=O)N5CCOCC5)cc4)cn23)cc1 [TINODASERTIB] |  |  |  |  | 1620 | 2140 |  |
